# Assay outcomes: PubChem BioAssay, several laboratories
# HCV NS3 hel inh: inhibitors of Hepatitis C virus NS3 helicase | NS3 helicase DNA unwinding, Cy5 molecular beacon fluorescence | 290,000 tested, 0.56% active | inhibition, % at 10.9 µM;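 active = inhibition above the mean of all tested compounds plus 3 SD, set per campaign, cut at about 35% in these data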;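 also: 0% = DMSO wells and 100% = thioflavine S control wells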
#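 System: Hepatitis C virus NS3 helicase domain fragment enzyme | Reagent: Annealed dual-labelled DNA beacon duplex, ATP-started | Compound dosing: 10.9 µM single point, 0.8% DMSO | Incubation: 1 h reaction at 25 °C, ATP-initiated | Technique: Cy5 fluorescence | Evaluation: Percent inhibition from t60/t0 fluorescence ratio | Benchmarks: Low DMSO, high thioflavine S at 110 µM | Replication: Singlicate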
# ZTA DNA inh: counter-screen for EBNA-1 inhibitors: inhibitors of Epstein-Barr virus ZTA. ZTA-DNA binding, fluorescence polarization. AID 2234. inhibition, % at 11 µM. 320,000 tested, 0.15% active; in the data active = inhibition above about 33%
# Target sequence (P03206 whole entry, looked up): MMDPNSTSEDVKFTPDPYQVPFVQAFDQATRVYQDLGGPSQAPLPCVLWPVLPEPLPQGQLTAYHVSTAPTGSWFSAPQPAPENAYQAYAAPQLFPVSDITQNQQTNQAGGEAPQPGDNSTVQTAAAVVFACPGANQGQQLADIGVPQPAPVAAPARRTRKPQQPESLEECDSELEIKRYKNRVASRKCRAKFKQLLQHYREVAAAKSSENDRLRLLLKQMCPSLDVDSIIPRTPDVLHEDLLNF
# EBNA-1 inh: blocks EBNA-1 binding to DNA; EBNA-1 DNA binding, fluorescence polarization; inhibition, % at 14.8 µM; 300,000 tested, 0.34% active; AID 1950; in the data active = inhibition above about 28%
# EBV gp42 block: blocks Epstein-Barr virus glycoprotein 42 binding; Fluorescence polarization binding assay, mP read-out; inhibition, % (tested at 21.74 µM); 220,000 tested, 0.42% active; in the data active = inhibition above about 50%
# Target sequence (Q1HVG2 whole entry, looked up): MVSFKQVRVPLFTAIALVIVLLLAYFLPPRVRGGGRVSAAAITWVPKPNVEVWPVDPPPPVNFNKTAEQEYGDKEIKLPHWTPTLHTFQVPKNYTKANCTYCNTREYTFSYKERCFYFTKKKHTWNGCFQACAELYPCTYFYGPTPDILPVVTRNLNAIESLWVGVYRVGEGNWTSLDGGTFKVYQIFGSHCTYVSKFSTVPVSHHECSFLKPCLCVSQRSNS
# GPR7 antag: human neuropeptides B/W receptor 1 antagonism; GPR7-expressing cells, fluorescence antagonist assay; inhibition, % at 4.4 µM; 290,000 tested, 1.1% active; P48145; AID 1861; in the data active = inhibition above about 16%, passing the limit was not always enough;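 also: cells stimulated with the agonist NPW; 0% = agonist with vehicle and 100% = vehicle without agonist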
# core dimer inh: blocks dimerization of HCV core protein; 300,000 tested, 0.33% active; inhibition, % at 5 µM; TR-FRET GST/Flag-core106 dimerization, 1536-well;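 active = inhibition above the mean of all tested compounds plus 3 SD, set per screening campaign, cut at about 45% in these data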
#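 assay system = GST-tagged and Flag-tagged HCV core protein residues 1-106 | controls = unlabelled core106 and no-GST-core106 wells | incubation = compound-protein-antibody incubation 4 h at 22.5 °C | probe or stimulus = Eu donor and XL665 acceptor anti-tag antibodies | read-out = % inhibition based on acceptor/donor emission ratio | signal = TR-FRET 671 and 617 nm emission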
# NS3 helicase cf: confirmation of Hepatitis C virus NS3 helicase inhibitors; shares compounds with HCV NS3 hel inh; inhibition, % at 10.9 µM; 1,600 tested, 31% active; NS3 helicase DNA unwinding, Cy5 molecular beacon fluorescence;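 active = inhibition above the mean of all tested compounds plus 3 SD, cutoff set per campaign, cut at about 36% in these data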
# DNA FID counter: displaces DNA intercalator in HCV helicase counter-screen. inhibition, % at 7.9 µM. shares compounds with HCV NS3 hel inh. 1,600 tested, 4% active. DNA fluorescent intercalator displacement, fluorescence; in the data active = inhibition above about 37%;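 also: 0% = vehicle and 100% = reference compound; higher means more displacement of ethidium bromide from the DNA hairpin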
# DNA FID DR: displaces fluorescent intercalator from DNA, HCV helicase counter-screen | IC50, µM | 120 tested, under 10 active | fluorescent intercalator displacement from DNA, fluorescence | shares compounds with HCV NS3 hel inh; call rule not given here
# Starred values were filed as active, the others as inactive; nt = no result shown. In the library only some 2.3% were active in any assay of this set; here they are far more common.
SMILES,HCV NS3 hel inh,ZTA DNA inh,EBNA-1 inh,EBV gp42 block,GPR7 antag,core dimer inh,NS3 helicase cf,DNA FID counter,others
Cc1ccc(-c2csc(NC(=O)c3ccccc3Cl)c2C(=O)O)cc1,38.6*,11.5,19.8,nt,25.0,14.6,77.0*,7.2,
O=C(O)C(c1ccccc1)N1C(=O)/C(=C\c2ccc(-c3ccccc3Cl)o2)SC1=S (centres undefined),59.1*,23.6,21.6,nt,17.2,16.4,83.4*,57.4*,
N#Cc1ccsc1NC(=O)CSc1ncn[nH]1,5.2,6.6,-10.8,-6.8,-7.3,-1.9,nt,nt,
Cc1cc(OCC(=O)NC(Cc2c[nH]c3ccc(O)cc23)C(=O)O)c2c(C)c(C)c(=O)oc2c1 (centres undefined),12.5,-7.5,-4.6,nt,-7.8,0.7,nt,nt,
O=C1OC(c2cccs2)=N/C1=C\c1ccc(-c2ccccc2Cl)o1,70.9*,nt,nt,-1.9,-0.9,nt,47.8*,1.2,
COc1cc(C(=O)N/C(=C/c2ccc(F)cc2)C(=O)NC(C(=O)O)c2ccccc2)cc(OC)c1OC (centres undefined),36.6*,-23.1,-12.4,nt,-2.6,-8.1,-12.8,-10.3,
CC(=O)C1=C(C)N2CCN=C2S1,0.6,11.8,-3.6,20.7,0.9,-1.1,nt,nt,
O=C1/C(=C/C=C/c2ccco2)SC(=S)N1NS(=O)(=O)c1ccccc1,65.6*,69.7*,43.6*,-11.5,-0.7,65.3*,72.9*,16.6,
Cc1cc(-c2ccccc2C(=O)O)on1,-0.8,-0.4,-1.9,-13.0,-6.6,1.5,nt,nt,
CCOc1ccc(/C=C2\SC(=S)N(NS(=O)(=O)c3ccccc3)C2=O)cc1OC,41.5*,11.2,8.2,-31.8,-2.1,1.4,79.0*,5.1,
O=C(C1=C(O)C(=O)N(CC2CCCO2)C1c1ccccc1F)c1ccco1 (centres undefined),1.2,8.5,4.1,nt,-10.8,10.9,nt,nt,
CC(C)N=c1scc(-c2cccs2)n1/N=C/c1ccc(O)c(O)c1O,42.6*,-21.4,0.2,-0.1,-3.0,23.8,-10.4,16.9,
O=c1ccc(N=Nc2ccccc2)ccc1O,50.9*,1.4,2.7,-15.0,6.3,-14.2,47.7*,-2.2,DNA FID DR=>79.4
O=C(Cn1nc(-c2ccco2)ccc1=O)Nc1ccc(Br)cc1,40.0*,1.9,-20.1,nt,-0.6,9.2,-16.4,-3.8,
Cc1ccc(NC(=O)c2cc(NC(=O)c3ccccc3C(=O)O)ccc2N2CCCCC2)cc1,45.5*,-9.5,2.3,-2.6,-19.8,24.3,75.1*,-5.9,
CC(/C=N/n1c(-c2cc(C)[nH]n2)n[nH]c1=S)=C\c1ccco1,45.4*,0.8,-5.2,-10.5,9.3,7.3,-16.4,-5.4,
O=c1c(-c2c(O)cc(O)c3c(=O)cc(-c4ccc(O)cc4)oc23)c(-c2ccc(O)cc2)oc2cc(O)cc(O)c12,nt,9.0,10.0,26.3,nt,23.6,nt,nt,
O=C(Nc1ccccc1)C1=C[C@@H](C2CC2)C[C@@H](OCc2ccc(CO)cc2)O1,-8.6,3.0,-5.2,-5.1,11.6,-9.6,nt,nt,
O=C(COC(=O)c1n[nH]c2ccccc12)Nc1cccc(S(=O)(=O)N2CCOCC2)c1,-4.4,nt,nt,5.7,1.0,nt,nt,nt,
COc1ccc(/C=C2\SC(=S)N(NS(=O)(=O)c3ccc(C)cc3)C2=O)c(OC)c1,110.6*,10.9,16.7,nt,3.4,2.1,79.6*,-26.3,
COc1ccc(NC(=O)Cn2c(=O)oc3ccccc32)cc1,-1.8,-8.8,-3.0,2.9,4.2,-4.8,nt,nt,
COCCn1c(=NC(=O)/C=C/c2ccccc2)sc2cc(NC(C)=O)ccc21,-6.8,9.1,10.8,-38.0,-10.8,5.2,nt,nt,
NS(=O)(=O)c1ccc(CCNC(=O)COC(=O)c2nc(Cl)ccc2Cl)cc1,nt,-9.2,nt,nt,nt,nt,nt,nt,
Cc1ccc(N(CC(O)CON=C2c3ccccc3-c3ccccc32)S(C)(=O)=O)cc1 (centres undefined),-22.3,1.9,6.3,2.6,4.5,2.1,nt,nt,
c1ccc(CNc2nc(-c3ccccc3)nc3ccccc23)cc1,-12.8,-12.5,-7.2,nt,-22.4,10.9,nt,nt,
SMILES,HCV NS3 hel inh,ZTA DNA inh,EBNA-1 inh,EBV gp42 block,GPR7 antag,core dimer inh,NS3 helicase cf,DNA FID counter,others
COC(=O)c1ccccc1NC(=O)Nc1c(C)n(C)n(-c2ccccc2)c1=O,2.4,4.2,9.7,nt,-10.1,-1.2,nt,nt,
Cc1cccc2c3c([nH]c12)CCNC3,-2.7,5.3,-7.1,nt,4.7,-4.5,nt,nt,
Cc1ccc(NC(=O)c2ccc3ccccc3n2)cc1S(=O)(=O)N(C)C,-4.5,2.4,13.0,10.2,3.4,4.1,nt,nt,
Cc1cccc(S(=O)(=O)Nc2nc3ccccc3nc2NCc2ccc3c(c2)OCO3)c1,-2.0,2.8,-5.5,2.7,-8.5,1.1,nt,nt,
COc1ccc2oc(=O)c(-c3nnc(NCc4ccco4)s3)cc2c1,37.2*,6.6,-8.7,14.8,-4.4,15.1,-5.2,22.6,
COc1cc(/C=C2/SC(=S)NC2=O)ccc1OS(=O)(=O)c1ccc(C)cc1,52.9*,6.2,11.8,-0.8,5.0,23.1,58.8*,31.4,
CCc1ccc(N2C(=O)C(Cl)=C(Nc3ccc(C(=O)N4CCCC4)cc3)C2=O)cc1,nt,-22.2,nt,nt,nt,nt,nt,nt,
COc1ccc(CC(=O)Nc2cc(=O)n(C)c(=O)n2C)cc1,55.6*,-0.9,5.2,-10.9,6.9,2.4,0.5,-1.9,
Cc1ccc(-c2csc(NC(=O)c3cccc(C)c3)c2C(=O)O)cc1,nt,-7.8,7.2,nt,nt,10.7,nt,nt,
O=C(CSc1nc2cc([N+](=O)[O-])ccc2n1-c1ccccc1)NCc1ccc2c(c1)OCO2,40.4*,6.7,3.6,-15.8,13.2,22.6,28.4,4.0,
CC(C)Cn1c(/C=C/c2ccco2)nc2ccccc21,55.4*,0.6,11.4,13.9,-0.6,47.1*,-14.1,-1.3,
Cc1cccc(NC(=O)/C=C/c2cccs2)n1,67.1*,-1.4,-1.7,-23.3,-2.2,-5.3,-12.8,16.3,
Cc1ccc(OCCCC(=O)Nc2cc(Cl)ccc2-n2cncn2)cc1,nt,-4.5,-7.8,nt,nt,1.4,nt,nt,
CC(C)CSc1oc(-c2ccco2)nc1S(=O)(=O)c1ccccc1,40.1*,6.9,6.7,-7.5,-9.2,9.4,-22.6,-27.1,
O=C1OC(/C=C/c2ccc(Cl)cc2)=NC/1=C/c1ccco1,40.8*,11.6,-3.2,-34.4,-14.9,20.5,-1.9,2.6,
